Hck-Nef inh – inhibitors of human Hck kinase activated by Nef; Recombinant Hck-YEEI plus Nef, Z-Lyte FRET kinase assay; inhibition, % at 20 µM; hit rate 0.68% among 220,000; AID 463187;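 active = Hck-Nef kinase inhibition above about 50%, limit read from the data; inactive = inhibition below that limit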;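 note: 0% = DMSO with Hck plus Nef and 100% = Hck alone without Nef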
Target sequence (P08631 whole entry, looked up): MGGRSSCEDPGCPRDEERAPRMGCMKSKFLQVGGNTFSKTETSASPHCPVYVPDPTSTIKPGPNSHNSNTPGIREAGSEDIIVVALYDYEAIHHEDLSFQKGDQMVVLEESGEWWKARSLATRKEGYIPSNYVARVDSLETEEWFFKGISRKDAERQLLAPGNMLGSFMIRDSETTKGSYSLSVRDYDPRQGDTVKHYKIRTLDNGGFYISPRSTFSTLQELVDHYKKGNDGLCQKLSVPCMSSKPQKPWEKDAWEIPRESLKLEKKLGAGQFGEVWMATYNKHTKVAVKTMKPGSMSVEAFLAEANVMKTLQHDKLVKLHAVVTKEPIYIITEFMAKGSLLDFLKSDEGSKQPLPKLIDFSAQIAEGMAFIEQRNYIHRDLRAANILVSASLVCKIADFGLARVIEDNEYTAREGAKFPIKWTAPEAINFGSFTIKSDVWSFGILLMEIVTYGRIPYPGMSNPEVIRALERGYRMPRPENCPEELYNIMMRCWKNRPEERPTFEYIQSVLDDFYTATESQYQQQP
Mdm2 ligase inh – blocks human Mdm2 ubiquitin ligase activity | Q00987 | cell-based MDM2 ubiquitination luciferase reporter, 2 h; 0 = plate control, 100 = twice control, blank-subtracted | signal enhancement, % at 5 µM | hit rate 0.11% among 210,000 | AID 1230;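 active = signal enhancement of 30% or more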;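 note: luminescence tracks abundance of the self-degrading MDM2-luciferase fusion protein; higher signal means inhibition of MDM2 E3 ligase activity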
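Material: Stable MDM2–luciferase fusion reporter cells | Amount: 2000 cells seeded into each well | Dosing: One concentration, 5 µM, with 0.2% DMSO | Incubation: 4 h cell settling then 2 h compound exposure, 37 °C | Measured by: Luciferase luminescence | Read-out basis: % enhancement relative to plate controls after blank subtraction | Benchmarks: Control and blank well means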
L929 necroptosis – L929 zVAD cell death inhibition | L929 zVAD necroptosis rescue, ATP luminescence, 24 h; with zVAD 60 µM | viability rescue, % at 10 µM | hit rate 0.38% among 220,000 | AID 1377;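 active = activation, scaled between plate controls, above about 75%, limit read from the data; inactive = activation under that limit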;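 note: 0% = zVAD with DMSO and 100% = DMSO alone without zVAD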
TNF death inh – TNF-alpha cell death inhibition in Jurkat FADD-/- cells. Jurkat FADD-/- TNF necroptosis rescue, ATP luminescence, 24 h; 0 = TNF only, 100 = no-TNF cells. activation (protection from cell death), % at 10 µM. hit rate 0.068% among 220,000;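 active = activation, meaning protection from cell death, of at least 50% relative to plate controls; inactive = activation below 50%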;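 note: necroptosis triggered by 40 ng/mL TNF-alpha added together with compound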
Autophagy HCS – alters autophagy in cells. calls only at 10 µM (by protocol). AID 463193. MEF GFP-LC3 puncta imaging; test concentration mostly 10 µM. hit rate 0.98% among 190,000;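 active = percentage of spot-positive cells more than 3 SD above its plate mean, without a fluorescence outlier flag or 80% toxicity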;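 note: spot-positive cell cutoff set from DMSO-treated cells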
Dynein cargo inh – blocks dynein driven cargo transport along microtubules. 3617.4 mouse cells, GR-EGFP nuclear translocation imaging; test concentration mostly 20 µM; stimulated with dexamethasone, 1 µM; stronger effect = lower value. z-score, hits read low. hit rate 0.47% among 220,000. AID 1381;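 active = plate z-score of nuclear minus cytoplasmic receptor signal below a set negative limit, without overly bright fluorescence or cell loss, cut at about -3.5 in these data, passing the limit was not always enough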;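 note: z-score of nuclear minus cytoplasmic ring GR-EGFP intensity difference per well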
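Buffer or medium: Induction medium lacking tetracycline, stripped serum | Also added: Dexamethasone agonist, 1.0 µM final, for 30 min | Timing: 48 h induction, 1 h compound, 30 min dex at 37 °C | Detection: Formaldehyde fixation, Hoechst nuclear stain, 10x automated fluorescence imaging | Measure: Nuclear versus cytoplasmic GR-EGFP signal, averaged per well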
zVAD necrop conf – confirmed blocker of zVAD induced death in L929 cells; shares compounds with L929 necroptosis; L929 zVAD-induced necroptosis rescue, ATP luminescence, 24 h; activation (protection from necroptosis), % at 10 µM; hit rate 16% among 760;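 active = mean protection from necroptosis of at least 50% over duplicate tests; inactive = mean protection below 50%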;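 note: 0% = cells with zVAD alone and 100% = vehicle cells without zVAD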
* = called active by the depositor; i = inactive; . = no result shown; + = active, no number; ! = a repeat was not active. An excerpt weighted towards active compounds, which were near 2.4% of everything screened.

SMILES	Hck-Nef inh	Mdm2 ligase inh	L929 necroptosis	TNF death inh	Autophagy HCS	Dynein cargo inh	zVAD necrop conf
COc1ccccc1Nc1nc(-c2ccccc2O)nc2ccccc12	19.8	2.5	75.9*	2.1	i	0.418	-0.5
CNS(=O)(=O)c1ccc(NC(=O)Nc2cccc(F)c2)cc1	17.3	-1.3	65.5	4.1	i	-0.544	.
COc1cc(/C=N/Nc2ccc(C(F)(F)F)cn2)ccc1O	38.2	-10.7	78.9*	45.3	i	0.528	92.9*
Nc1ccccc1Nc1cc(-c2ccccc2)[nH]n1	3.2	1.2	91.4*	-12.5	i	-2.01	88.7*
Cc1nc2ncnn2c(N2CCCC(C(=O)Nc3ccc4c(c3)CCC4)C2)c1C (configuration not stated)	4.1	-11.1	5.1	-12.9	i	0.0359	.
O=C(N/N=C/c1ccc(Cl)cc1)c1n[nH]c2c1CCCC2	24.3	-4.0	5.8	-16.7	.	-0.203	.
O=C(Nc1ccc(-c2noc(COc3ccccc3Cl)n2)cc1)c1ccco1	1.9	.	97.9*	-2.5	i	-0.0716	36.0
COC(=O)c1cc(=O)n(Cc2ccc(OC)cc2)c(=NCc2ccc(OC)cc2)s1	2.0	-5.6	-0.5	-1.3	i	-2.82	.
C/C(=N\NC(=O)c1ccccc1)c1ccc(-n2ccnc2)cc1	1.6	-6.5	5.2	0.8	i	0.677	.
COc1ccc2nc(NC(=O)C3CCN(S(=O)(=O)c4cccnc4)CC3)sc2c1	0.6	-9.7	88.0*	0.0	i	1.84	4.9
Cc1cc(C(=O)CCl)c(C)n1CCc1ccc(F)cc1	23.4	-33.9	-1.0	-0.4	i	0.887	.
COc1ccc(/C=N/Nc2cc(OC)ncn2)cc1	20.2	-42.2	78.0*	5.5	i	0.459	28.4
Cc1cccc2c(N=Nc3ccc(S(=O)(=O)Nc4ccc(Cl)cc4)cc3[N+](=O)[O-])c(O)[nH]c12	-12.1	-14.0	2.8	1.5	i	-0.119	.
NC(=O)c1ccsc1NC(=O)c1cccs1	12.0	.	26.2	-1.5	i	-0.904	.
COc1cc(OC)cc(C(=O)N[C@H](C(=O)Nc2nc3ccc(S(C)(=O)=O)cc3s2)C(C)C)c1	2.4	-6.2	1.0	1.9	i	-0.257	.
O=C(CSc1nnc(-c2ccccc2Br)o1)N1CCN(C(=O)c2ccco2)CC1	1.5	-10.4	86.3*	-1.0	i	-0.346	38.5
NC(=O)c1ccc(-c2ncc(-c3ccccc3)o2)cc1	9.8	-34.3	78.6*	-5.3	i	-0.713	63.0*
CCNC(=O)N1CCCC(C(=O)c2ccc(OC)c(OC)c2)C1 (configuration not stated)	17.5	1.7	20.1	0.6	i	-0.45	.
NC(=O)C(C(=O)/C=C/c1ccc(Cl)cc1)=C1SCCS1	14.1	.	81.8*	13.3	.	-1.17	1.1
c1ccc(-c2cnc(-c3cccnc3)o2)cc1	9.9	-16.4	78.9*	-13.6	i	-0.363	47.3
COc1ccc(C(=O)Nc2ccccc2C(=O)NC(Cc2c[nH]c3ccccc23)C(=O)O)cc1 (configuration not stated)	23.4	8.8	7.1	1.3	i	0.108	.
N#C/C(=C\C=C\c1ccccc1[N+](=O)[O-])C(=O)NC1CCCCC1	9.1	-7.8	75.4*	-1.7	i	0.647	0.1
CCOC(=O)c1ccc(NC(=O)Nc2ccn(C)n2)cc1	0.9	-10.1	86.3*	1.0	i	0.261	40.3
CN1C(=O)/C(=C\C(=O)c2cccs2)c2ccccc21	13.9	-8.0	86.5*	-9.0	i	-1.06	1.7
c1ccc(CNc2ncnc3nc[nH]c23)cc1	1.0	-6.9	0.3	-1.6	i	-0.433	.
SMILES	Hck-Nef inh	Mdm2 ligase inh	L929 necroptosis	TNF death inh	Autophagy HCS	Dynein cargo inh	zVAD necrop conf
c1cnc2ccc(C(c3nnnn3C3CCCCC3)N3CCN(C4CCCCC4)CC3)cc2c1 (configuration not stated)	13.2	.	77.4*	3.4	+	-0.648	69.6*
O=c1nc2cccc3c2=c(/c1=C(\O)c1ccccc1)c1ccccc1c3=O	20.7	-7.8	79.7*	2.6	i	0.953	0.5
O=C(NCc1c(Cl)cccc1Oc1ccccc1)c1ccccc1	10.4	-18.0	0.8	-0.3	.	-0.194	.
Cc1cc(C)n(-c2nnc(C)n2NS(C)(=O)=O)n1	5.1	-9.3	1.2	-0.3	i	-0.0892	.
c1ccc(CNc2ncnc3c2cnn3-c2ccccc2)cc1	0.2	-5.4	1.1	-11.3	i	0.301	.
Cc1[nH]c2c(ccc3cccnc32)c1C	17.7	-24.5	77.9*	12.2	.	0.0161	9.7
CCOCC(=O)Nc1nc2ccc(OC)cc2s1	-1.0	-20.0	24.8	10.7	i	0.0866	.
COc1ccc(/C=N/Nc2ccccn2)cc1O	11.4	-7.5	89.6*	59.5*	.	0.0354	64.5*
CSc1cccc(NC(=O)C2(S(=O)(=O)c3ccc(C)cc3)CC2)c1	23.6	3.1	-0.1	1.1	i	-0.311	.
O=C1C(Cl)=C(Nc2ccccc2)C(=O)c2ccccc21	2.5	-63.7	1.6	-1.9	i	-0.769	.
O=C(/C=C/c1cccc(F)c1)Nc1nccs1	-3.5	-13.6	87.8*	30.8	i	-0.682	76.4*
COc1ccc2nc(NC(=O)C3CCN(S(=O)(=O)c4cnc[nH]4)CC3)sc2c1	-1.3	-22.2	72.5	4.1	i	-0.781	.
O=C(Nc1ccccc1F)c1c[nH]c(=O)[nH]c1=O	1.1	-2.7	-0.4	-0.1	.	-0.244	.
CCN(CC)Cc1cc2[nH]c3c4ccc(Cl)cc4ncc3c2cc1OC	46.4	.	80.9*	-28.6	.	0.175	73.1*
Cc1cc(C)nc(/N=C(\N)Nc2ccc(C(C)C)cc2)n1	14.2	-14.9	-1.4	-13.7	.	-0.583	.
CN1CCN(c2ccc(NC(=O)c3cccs3)cc2)CC1	11.6	-27.9	2.1	0.6	i	-1.31	.
Cc1ccc(N=Nc2c(=O)[nH]n3c(C)cc(C)nc23)cc1	-1.1	-11.8	-0.3	-3.2	i	-0.229	.
Cc1ncc(CO)c(/C=N/NC(=O)c2cc3c(s2)CCCC3)c1O	-79.9	-1.9	64.0	-7.9	i	0.249	.
O=C(Nc1cccc(Cl)c1)Nc1nccs1	1.0	-4.8	81.6*!	11.3	i	-1.49	10.6
CC1CCCCC1NC(=O)Cn1nnc(-c2ccc(Cl)cc2)n1 (configuration not stated)	1.3	0.7	78.2*	-1.0	i	-0.755	3.4
COc1ccc2nc(NC(=O)C3CCCN(S(=O)(=O)c4cccs4)C3)sc2c1 (configuration not stated)	4.0	-12.4	61.1	2.8	i	4.05	.
O=C(O)c1cccc2c(/C=N/Nc3ccccn3)c[nH]c12	32.9	-6.0	83.6*	44.4	.	-0.261	12.0
